{"source": "ChEMBL document CHEMBL1132235", "about": "“Thioamides: synthesis, stability, and immunological activities of thioanalogues of Imreg. Preparation of new thioacylating agents using fluorobenzimidazolone derivatives” (1999)", "key": {"[1]": {"tested_on": "Mus musculus", "experiment": "In vivo functional activity against Blood Immunophenotyping in mice at 125 mg/kg dose using NK+ as cell subset", "method_in_brief": "(§1)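 Female C57BL/6 mice, 6–8 weeks old, groups of seven, dosed i.p. once daily for four consecutive days (0, 50, 100 or 125 mg/kg) and sacrificed on day 5. Blood and spleen cells were lysed in ACK buffer (pH 7.3, 5 min), washed in PBS and stained 45 min on ice with FITC/PE surface-marker antibodies. Cells were fixed in 1% paraformaldehyde and read by flow cytometry. Values are relative subset percentages, compared by unpaired t test.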"}, "[2]": {"tested_on": "Mus musculus", "experiment": "In vivo functional activity against spleen Immunophenotyping in mice at 100 mg/kg dose using NK+CD3+ as cell subset", "method_in_brief": "as §1"}, "[3]": {"tested_on": "Mus musculus", "experiment": "In vivo functional activity against spleen Immunophenotyping in mice at 125 mg/kg dose using CD4+CD45+ as cell subset", "method_in_brief": "as §1"}, "[4]": {"tested_on": "Mus musculus", "experiment": "In vivo functional activity against Blood Immunophenotyping in mice at 0 mg/kg dose using NK+ as cell subset", "method_in_brief": "as §1"}, "[5]": {"tested_on": "Mus musculus", "experiment": "In vivo functional activity against spleen Immunophenotyping in mice at 125 mg/kg dose using CD8+CD45+ as cell subset", "method_in_brief": "as §1"}, "[6]": {"tested_on": "Mus musculus", "experiment": "In vivo functional activity against spleen Immunophenotyping in mice at 50 mg/kg dose using CD4+CD45+ as cell subset", "method_in_brief": "as §1"}, "[7]": {"tested_on": "Mus musculus", "experiment": "In vivo functional activity against Blood Immunophenotyping in mice at 100 mg/kg dose using NK+ as cell subset", "method_in_brief": "as §1"}, "[8]": {"tested_on": "Mus musculus", "experiment": "In vivo functional activity against spleen Immunophenotyping in mice at 0 mg/kg dose using LY5+ as cell subset", "method_in_brief": "as §1"}, "[9]": {"tested_on": "Mus musculus", "experiment": "In vivo functional activity against spleen Immunophenotyping in mice at 125 mg/kg dose using NK+CD3+ as cell subset", "method_in_brief": "as §1"}, "[10]": {"tested_on": "Mus musculus", "experiment": "In vivo functional activity against Blood Immunophenotyping in mice at 0 mg/kg dose using CD4+CD45+ as cell subset", "method_in_brief": "as §1"}, "[11]": {"tested_on": "Mus musculus", "experiment": "In vivo functional activity against spleen Immunophenotyping in mice at 0 mg/kg dose using CD4+CD45+ as cell subset", "method_in_brief": "as §1"}, "[12]": {"tested_on": "Mus musculus", "experiment": "In vivo functional activity against spleen Immunophenotyping in mice at 100 mg/kg dose using LY5+ as cell subset", "method_in_brief": "as §1"}, "[13]": {"tested_on": "Mus musculus", "experiment": "In vivo functional activity against spleen Immunophenotyping in mice at 125 mg/kg dose using TCR+ as cell subset", "method_in_brief": "as §1"}, "[14]": {"tested_on": "Mus musculus", "experiment": "In vivo functional activity against spleen Immunophenotyping in mice at 50 mg/kg dose using CD8+CD45+ as cell subset", "method_in_brief": "as §1"}, "[15]": {"tested_on": "Mus musculus", "experiment": "In vivo functional activity against spleen Immunophenotyping in mice at 0 mg/kg dose using TCR+ as cell subset", "method_in_brief": "as §1"}, "[16]": {"tested_on": "Mus musculus", "experiment": "In vivo functional activity against Blood Immunophenotyping in mice at 100 mg/kg dose using CD4+CD45+ as cell subset (value in parentheses indicate P value)", "method_in_brief": "as §1"}, "[17]": {"tested_on": "Mus musculus", "experiment": "In vivo functional activity against spleen Immunophenotyping in mice at 50 mg/kg dose using TCR+ as cell subset", "method_in_brief": "as §1"}, "[18]": {"tested_on": "Mus musculus", "experiment": "In vivo functional activity against spleen Immunophenotyping in mice at 100 mg/kg dose using TCR+ as cell subset", "method_in_brief": "as §1"}, "[19]": {"tested_on": "Mus musculus", "experiment": "In vivo functional activity against spleen Immunophenotyping in mice at 125 mg/kg dose using LY5+ as cell subset", "method_in_brief": "as §1"}, "[20]": {"tested_on": "Mus musculus", "experiment": "In vivo functional activity against spleen Immunophenotyping in mice at 100 mg/kg dose using CD8+CD45+ as cell subset", "method_in_brief": "as §1"}, "[21]": {"tested_on": "Mus musculus", "experiment": "In vivo functional activity against Blood Immunophenotyping in mice at 50 mg/kg dose using CD4+CD45+ as cell subset", "method_in_brief": "as §1"}, "[22]": {"tested_on": "Mus musculus", "experiment": "In vivo functional activity against spleen Immunophenotyping in mice at 50 mg/kg dose using LY5+ as cell subset", "method_in_brief": "as §1"}, "[23]": {"tested_on": "Mus musculus", "experiment": "In vivo functional activity against spleen Immunophenotyping in mice at 0 mg/kg dose using CD8+CD45+ as cell subset", "method_in_brief": "as §1"}, "[24]": {"tested_on": "Mus musculus", "experiment": "In vivo functional activity against spleen Immunophenotyping in mice at 0 mg/kg dose using NK+CD3+ as cell subset", "method_in_brief": "as §1"}, "[25]": {"tested_on": "Mus musculus", "experiment": "In vivo functional activity against Blood Immunophenotyping in mice at 50 mg/kg dose using NK+ as cell subset", "method_in_brief": "as §1"}, "[26]": {"tested_on": "Mus musculus", "experiment": "In vivo functional activity against spleen Immunophenotyping in mice at 50 mg/kg dose using NK+CD3+ as cell subset", "method_in_brief": "as §1"}, "[27]": {"tested_on": "Mus musculus", "experiment": "In vivo functional activity against spleen Immunophenotyping in mice at 100 mg/kg dose using CD4+CD45+ as cell subset", "method_in_brief": "as §1"}, "[28]": {"tested_on": "Mus musculus", "experiment": "In vivo functional activity against Blood Immunophenotyping in mice at 125 mg/kg dose using CD4+CD45+ as cell subset", "method_in_brief": "as §1"}}}
{"smiles": "N[C@@H](Cc1ccc(O)cc1)/C(S)=N/CC(=O)NCC(=O)O", "values": [{"measurement": "Activity", "setting": "[1]", "value": 6.29}, {"measurement": "Activity", "setting": "[2]", "value": 2.99}, {"measurement": "Activity", "setting": "[3]", "value": 31.93}, {"measurement": "Activity", "setting": "[4]", "value": 8}, {"measurement": "Activity", "setting": "[5]", "value": 5.46}, {"measurement": "Activity", "setting": "[6]", "value": 43.1}, {"measurement": "Activity", "setting": "[7]", "value": 5.84}, {"measurement": "Activity", "setting": "[8]", "value": 38.03}, {"measurement": "Activity", "setting": "[9]", "value": 3.37}, {"measurement": "Activity", "setting": "[10]", "value": 22.56}, {"measurement": "Activity", "setting": "[11]", "value": 41.73}, {"measurement": "Activity", "setting": "[12]", "value": 40.79}, {"measurement": "Activity", "setting": "[13]", "value": 43.59}, {"measurement": "Activity", "setting": "[14]", "value": 5.77}, {"measurement": "Activity", "setting": "[15]", "value": 58.54}, {"measurement": "Activity", "setting": "[16]", "value": 22.9}, {"measurement": "Activity", "setting": "[17]", "value": 59.07}, {"measurement": "Activity", "setting": "[18]", "value": 52.63}, {"measurement": "Activity", "setting": "[19]", "value": 50.71}, {"measurement": "Activity", "setting": "[20]", "value": 6.93}, {"measurement": "Activity", "setting": "[21]", "value": 23.94}, {"measurement": "Activity", "setting": "[22]", "value": 38.56}, {"measurement": "Activity", "setting": "[23]", "value": 4.97}, {"measurement": "Activity", "setting": "[24]", "value": 2.37}, {"measurement": "Activity", "setting": "[25]", "value": 6.37}, {"measurement": "Activity", "setting": "[26]", "value": 2.7}, {"measurement": "Activity", "setting": "[27]", "value": 34.63}, {"measurement": "Activity", "setting": "[28]", "value": 28.89}]}
